Results from ChEMBL document CHEMBL1129428 (J Med Chem, 1996).

Assays:
Mus musculus [1] = assay: Anticonvulsant activity after intraperitoneal injection into mice by using MES screen test after 0.5 hr; format: functional
Mus musculus [2] = assay: Anticonvulsant activity after intraperitoneal injection into mice measured in a maximal electroshock scree (MES) screen; format: functional
Mus musculus [3] = assay: Compound was tested for toxicity after intraperitoneal injection into mice by using toxicity screen test after 4 hr; format: organism-based; details: in vivo, ip
Summary of the method: (§1)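 Mice injected intraperitoneally at 30, 100 and 300 mg/kg and examined 0.5 and 4 h afterwards. Each entry is the minimum dose giving activity (MES protection, scPTZ protection, or rotorod failure for neurotoxicity) in half or more of the mice. Activity is called absent if nothing occurs at 300 mg/kg.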

Rattus norvegicus [4] = assay: Compound was tested for anticonvulsant activity after Oral Administration into Rats by using MES screen test after 4h,dose 50 mg/kg; number of rats out of four which were protected; format: functional
Summary of the method: (§2)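 Rats received the compound orally. […] Rats were tested in the MES screen at 0.25, 0.5, 1, 2 and 4 h. Each value is the number of rats protected out of 4. The test followed NINDS procedures.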

Rattus norvegicus [5] = assay: Compound was tested for anticonvulsant activity after Oral Administration into Rats by using MES screen test after 2h,dose 50 mg/kg; number of rats out of four which were protected; format: functional; summary of the method: as §2
Rattus norvegicus [6] = assay: Compound was tested for anticonvulsant activity after Oral Administration into Rats by using MES screen test after 0.25h,dose 50 mg/kg; No activity was demonstarted; format: functional, organism-based; design: dose 50 mg/kg; summary of the method: as §2
Rattus norvegicus [7] = assay: Compound was tested for anticonvulsant activity after Oral Administration into Rats by using MES screen test after 0.5h,dose 50 mg/kg; number of rats out of four which were protected.; format: functional; summary of the method: as §2
Rattus norvegicus [8] = assay: Compound was tested for anticonvulsant activity after Oral Administration into Rats by using MES screen test after 1h,dose 50 mg/kg; number of rats out of four which were protected; format: functional; summary of the method: as §2
Mus musculus [9] = assay: Anticonvulsant activity after intraperitoneal injection into mice by using scPTZ screen after 0.5 hr; format: functional
Mus musculus [10] = assay: Anticonvulsant activity after intraperitoneal injection into mice by using scPTZ screen test after 4 hr; format: functional
Mus musculus [11] = assay: Toxicity after intraperitoneal injection into mice by using toxicity screen test after 0.5 hr; format: organism-based; details: in vivo, ip; summary of the method: as §1
Rattus norvegicus [12] = assay: Compound was tested for anticonvulsant activity after Oral Administration into Rats by using MES screen test after 0.25h,dose 12.5 mg/kg; No activity was demonstarted; format: functional, organism-based; design: dose 12.5 mg/kg; summary of the method: as §2
Rattus norvegicus [13] = assay: Compound was tested for anticonvulsant activity after Oral Administration into Rats by using MES screen test after 4h,dose 12.5 mg/kg; number of rats out of four which were protected; format: functional; summary of the method: as §2
Rattus norvegicus [14] = assay: Anticonvulsant activity after oral administration into rats; format: functional; design: concentration or dose not given beside the values
Rattus norvegicus [15] = assay: Compound was tested for anticonvulsant activity after Oral Administration into Rats by using MES screen test after 1h,dose 12.5 mg/kg; number of rats out of four which were protected; format: functional; summary of the method: as §2
Rattus norvegicus [16] = assay: Compound was tested for anticonvulsant activity after Oral Administration into rat by using MES screen test after 2 hr; format: functional
Summary of the method: (§3)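 Rats dosed orally, typically at 50 mg/kg first, then mostly 12.5 mg/kg (some compounds at 30 mg/kg), and tested by maximal electroshock. Four rats per compound, scored at 0.25, 0.5, 1, 2 and 4 h as the number of rats protected out of 4.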

[17] = Compound was tested for toxicity after oral administration in rat by using neurotoxicity screen test after 0.25-24 hr; format: organism-based; details: in vivo
Summary of the method: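 Rat neurotoxicity after oral dosing, observed at 0.25, 0.5, 1, 2, 4, 6, 8 and 24 h (8 h omitted for one compound).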

[18] = Protection index = TD50/ED50 (MES); format: ADME, organism-based; details: rat, in vivo; read-out: PI
Rattus norvegicus [19] = assay: Compound was tested for anticonvulsant activity after Oral Administration into Rats by using MES screen test after 2h,dose 12.5 mg/kg; number of rats out of four which were protected; format: functional; summary of the method: as §2
Mus musculus [20] = assay: Compound was tested for anticonvulsant activity after intraperitoneal injection into mice by using MES screen test after 2 hr; format: functional; details: ip
Summary of the method: (§4)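 Quantitative intraperitoneal mouse testing in the MES, scPTZ or rotorod neurotoxicity screens at the peak time given for each compound (0.25–2 h). ED50 or TD50 reported in mg/kg with 95% CI and slope (SE).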

Mus musculus [21] = assay: Compound was tested for anticonvulsant activity after intraperitoneal injection into mice by using scPTZ screen test after 2 hr; format: functional; details: ip; summary of the method: as §4
[22] = Compound was tested for toxicity after intraperitoneal injection into mice by using neurotoxicity screen test after 2 hr; format: organism-based; details: mouse, in vivo, ip; summary of the method: as §4
[23] = Protection index = TD50/ED50 (MES); details: mouse, in vivo; read-out: PI
Mus musculus [24] = assay: Compound was tested for anticonvulsant activity after intraperitoneal injection into mice by using MES screen test after 0.5 hr; format: functional; details: ip; summary of the method: as §1
Mus musculus [25] = assay: Compound was tested for anticonvulsant activity after intraperitoneal injection into mice by using scPTZ screen test after 0.5 hr; format: functional; details: ip; summary of the method: as §1
Rattus norvegicus [26] = assay: Compound was tested for anticonvulsant activity after Oral Administration into Rats by using MES screen test after 0.25h,dose 50 mg/kg; number of rats out of four which were protected; format: functional; summary of the method: as §2
Rattus norvegicus [27] = assay: Compound was tested for anticonvulsant activity after Oral Administration into Rats by using MES screen test after 0.5h,dose 50 mg/kg; number of rats out of four which were protected; format: functional; summary of the method: as §2
Rattus norvegicus [28] = assay: Compound was tested for anticonvulsant activity after Oral Administration into Rats by using MES screen test after 4h,dose 12.50 mg/kg; number of rats out of four which were protected; format: functional; details: dose 12.5 mg/kg; summary of the method: as §2
Rattus norvegicus [29] = assay: Compound was tested for anticonvulsant activity after Oral Administration into Rats by using MES screen test after 0.5h,dose 12.5 mg/kg; No activity was demonstarted; format: functional, organism-based; design: dose 12.5 mg/kg; summary of the method: as §2
Rattus norvegicus [30] = assay: Compound was tested for anticonvulsant activity after Oral Administration into Rats by using MES screen test after 2h,dose 12.5 mg/kg; No activity was demonstarted; format: functional, organism-based; design: dose 12.5 mg/kg; summary of the method: as §2
Mus musculus [31] = assay: Compound was tested for anticonvulsant activity after intraperitoneal injection into mice by using MES screen test after 1 hr; format: functional; details: ip; summary of the method: as §4
Mus musculus [32] = assay: Compound was tested for anticonvulsant activity after intraperitoneal injection into mice by using scPTZ screen test after 1 hr; format: functional; details: ip; summary of the method: as §4
Rattus norvegicus [33] = assay: Compound was tested for anticonvulsant activity after Oral Administration into Rats by using MES screen test after 4h,dose 30 mg/kg; number of rats out of four which were protected; format: functional; summary of the method: as §2
Rattus norvegicus [34] = assay: Compound was tested for anticonvulsant activity after Oral Administration into Rats by using MES screen test after 0.25h,dose 30 mg/kg; No activity was demonstarted; format: functional, organism-based; design: dose 30 mg/kg; summary of the method: as §2
Rattus norvegicus [35] = assay: Compound was tested for anticonvulsant activity after Oral Administration into Rats by using MES screen test after 2h,dose 30 mg/kg; number of rats out of four which were protected; format: functional; summary of the method: as §2
Rattus norvegicus [36] = assay: Compound was tested for anticonvulsant activity after Oral Administration into Rats by using MES screen test after 0.5h,dose 30 mg/kg; No activity was demonstarted; format: functional, organism-based; design: dose 30 mg/kg; summary of the method: as §2
Rattus norvegicus [37] = assay: Compound was tested for anticonvulsant activity after Oral Administration into Rats by using MES screen test after 1h,dose 30 mg/kg; number of rats out of four which were protected; format: functional; summary of the method: as §2
Rattus norvegicus [38] = assay: Compound was tested for anticonvulsant activity after Oral Administration into Rats by using MES screen test after 0.25h,dose 12.5 mg/kg; number of rats out of four which were protected; format: functional; summary of the method: as §2
Rattus norvegicus [39] = assay: Compound was tested for anticonvulsant activity after Oral Administration into rat by using MES screen test after 4 hr; format: functional; summary of the method: as §3

SMILES | Dose (Mus musculus [1]) | Dose (Mus musculus [2]) | Dose (Mus musculus [3]) | Activity (Rattus norvegicus [4]) | Activity (Rattus norvegicus [5]) | Activity (Rattus norvegicus [8]) | Dose (Mus musculus [9]) | Dose (Mus musculus [11]) | Activity (Rattus norvegicus [12]) | Activity (Rattus norvegicus [13]) | Activity (Rattus norvegicus [14]) | Activity (Rattus norvegicus [15]) | Activity (Rattus norvegicus [19]) | TD50 at 2 h [22] | other results
NC(=O)N/N=C/c1ccc(Oc2ccc(Cl)c(Cl)c2)cc1 | 300 mg/kg | 30 mg/kg | 300 mg/kg | 4 | 4 | 4 |  |  |  |  |  |  |  |  | Activity (Rattus norvegicus [6]): No activity; Activity (Rattus norvegicus [7]): 2
Cc1ccccc1Oc1ccc(/C=N/NC(N)=O)cc1 | 30 mg/kg | 100 mg/kg | 300 mg/kg |  |  |  | 100 mg/kg | 300 mg/kg | No activity | 4 | 4 | 3 | 4 |  | Dose (Mus musculus [10]): 100 mg/kg; ED50 (Rattus norvegicus [16]): 5.65 mg/kg; TD50 [17]: > 500 mg/kg; selectivity ratio [18]: > 88
NC(=O)N/N=C/c1ccc(Sc2ccc(Br)cc2)cc1 | 100 mg/kg | 30 mg/kg | 300 mg/kg |  |  |  |  |  | No activity | 4 | 1 | 3 | 4 | 123 mg/kg | Dose (Mus musculus [10]): 300 mg/kg; ED50 (Mus musculus [20]): 24.4 mg/kg; ED50 (Mus musculus [21]): > 200 mg/kg; selectivity ratio [23]: 5.03
NC(=O)N/N=C/c1ccc(Oc2ccccc2F)cc1 | 100 mg/kg | 300 mg/kg |  | 4 | 4 | 4 | 300 mg/kg |  |  |  |  |  |  | 170 mg/kg | ED50 (Mus musculus [24]): 20.7 mg/kg; ED50 (Mus musculus [25]): > 220 mg/kg; Activity (Rattus norvegicus [26]): 2; Activity (Rattus norvegicus [27]): 4
Cc1cccc(Oc2ccc(/C=N/NC(N)=O)cc2)c1C |  | 100 mg/kg |  |  |  |  |  |  | No activity |  |  | 1 |  |  | Activity (Rattus norvegicus [28]): 1; Activity (Rattus norvegicus [29]): No activity; Activity (Rattus norvegicus [30]): No activity
NC(=O)N/N=C/c1ccc(Sc2ccc(Cl)cc2)cc1 | 100 mg/kg | 30 mg/kg | 100 mg/kg | 4 | 4 | 4 | 300 mg/kg |  |  |  |  |  |  | 53.2 mg/kg | ED50 (Mus musculus [31]): 16.2 mg/kg; Activity (Rattus norvegicus [26]): 1; Activity (Rattus norvegicus [7]): 4; ED50 (Mus musculus [32]): > 120 mg/kg; selectivity ratio [23]: 3.28
CC/C(=N/NC(N)=O)c1ccc(Sc2ccc(F)cc2)cc1 | 30 mg/kg | 100 mg/kg | 100 mg/kg |  |  |  |  | 100 mg/kg |  |  |  |  |  |  | Activity (Rattus norvegicus [33]): 3; Activity (Rattus norvegicus [34]): No activity; Activity (Rattus norvegicus [35]): 3; Activity (Rattus norvegicus [36]): No activity; Activity (Rattus norvegicus [37]): 2
C/C(=N/NC(N)=O)c1ccc(Oc2ccc(Br)cc2)cc1 | 30 mg/kg | 30 mg/kg | 100 mg/kg |  |  |  | 300 mg/kg | 300 mg/kg |  | 4 | 3 | 4 | 4 | 104 mg/kg | ED50 (Mus musculus [20]): 12.5 mg/kg; ED50 (Mus musculus [21]): > 110 mg/kg; Activity (Rattus norvegicus [38]): 1; ED50 (Rattus norvegicus [39]): 1.52 mg/kg; TD50 [17]: > 500 mg/kg
